What was measured:
[1] = biological target: T1, Toll-like receptor 9 (Mus musculus) (UniProt Q9EQU3); experiment: Activation of mouse TLR9 expressed in HEK293 cells assessed as induction of NF-kappaB activity after 18 hrs by SEAP assay; type: cell-based
T1 sequence (whole entry): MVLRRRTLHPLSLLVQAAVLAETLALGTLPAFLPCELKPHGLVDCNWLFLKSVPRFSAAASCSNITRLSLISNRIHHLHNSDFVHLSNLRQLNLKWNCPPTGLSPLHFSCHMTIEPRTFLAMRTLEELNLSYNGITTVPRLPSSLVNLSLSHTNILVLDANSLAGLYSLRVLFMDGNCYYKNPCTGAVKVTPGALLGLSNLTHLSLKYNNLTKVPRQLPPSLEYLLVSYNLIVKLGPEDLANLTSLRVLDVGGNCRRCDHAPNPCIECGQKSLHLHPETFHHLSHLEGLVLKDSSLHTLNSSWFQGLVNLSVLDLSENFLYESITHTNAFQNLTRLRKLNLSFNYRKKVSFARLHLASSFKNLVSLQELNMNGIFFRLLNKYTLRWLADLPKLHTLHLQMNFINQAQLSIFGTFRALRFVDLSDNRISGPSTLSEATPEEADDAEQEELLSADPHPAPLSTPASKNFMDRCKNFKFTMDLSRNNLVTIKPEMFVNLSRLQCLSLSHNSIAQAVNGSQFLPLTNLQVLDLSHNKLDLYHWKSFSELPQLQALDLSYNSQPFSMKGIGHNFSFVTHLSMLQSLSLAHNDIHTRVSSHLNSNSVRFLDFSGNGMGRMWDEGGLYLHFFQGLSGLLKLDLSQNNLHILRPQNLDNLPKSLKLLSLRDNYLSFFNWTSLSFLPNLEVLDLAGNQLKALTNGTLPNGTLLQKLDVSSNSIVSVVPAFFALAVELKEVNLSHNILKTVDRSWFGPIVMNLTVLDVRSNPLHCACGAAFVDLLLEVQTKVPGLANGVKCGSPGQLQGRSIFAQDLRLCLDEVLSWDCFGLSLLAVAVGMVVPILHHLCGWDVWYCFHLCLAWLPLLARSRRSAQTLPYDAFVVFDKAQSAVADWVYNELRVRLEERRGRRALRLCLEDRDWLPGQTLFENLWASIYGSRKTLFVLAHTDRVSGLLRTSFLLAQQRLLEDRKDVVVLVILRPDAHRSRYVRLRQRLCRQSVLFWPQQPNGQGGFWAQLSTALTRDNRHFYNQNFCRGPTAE
Procedure, shortened: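 HEK293 cells stably expressing mouse TLR9 were grown in DMEM with 10% heat-inactivated FBS. At 80% confluence they were transiently transfected with a SEAP reporter plasmid (100 ng/well, lipofectamine) for 6 h. Medium was then replaced and agonists were added for 18 h. Supernatant SEAP was read with QuantiBlue substrate at 620-645 nm. Results are expressed as fold NF-κB activity over PBS control.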

[2] = biological target: T1, Toll-like receptor 9 (Mus musculus); experiment: Induction of TLR9-mediated IL6 production in C57BL/6 mouse spleen cells after 24 hrs by ELISA; type: cell-based
Procedure, shortened: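 C57BL/6 mouse spleen cells were cultured with agonists at 0.1, 0.3, 1, 3 and 10 μg/mL for 24 h. Secreted IL-12 and IL-6 in the supernatants were measured by ELISA. Values are averages of triplicate wells from one representative of at least two independent experiments.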

[3] = biological target: T2, Toll-like receptor 9 (Homo sapiens) (UniProt Q9NR96); experiment: Induction of TLR9-mediated immune stimulation in human PBMC assessed as RANTES production at 2 ug/ml after 24 hrs by luminex multiplex assay (RVb = 0.05 +/- 0.04 ng/ml)
T2 sequence (whole entry): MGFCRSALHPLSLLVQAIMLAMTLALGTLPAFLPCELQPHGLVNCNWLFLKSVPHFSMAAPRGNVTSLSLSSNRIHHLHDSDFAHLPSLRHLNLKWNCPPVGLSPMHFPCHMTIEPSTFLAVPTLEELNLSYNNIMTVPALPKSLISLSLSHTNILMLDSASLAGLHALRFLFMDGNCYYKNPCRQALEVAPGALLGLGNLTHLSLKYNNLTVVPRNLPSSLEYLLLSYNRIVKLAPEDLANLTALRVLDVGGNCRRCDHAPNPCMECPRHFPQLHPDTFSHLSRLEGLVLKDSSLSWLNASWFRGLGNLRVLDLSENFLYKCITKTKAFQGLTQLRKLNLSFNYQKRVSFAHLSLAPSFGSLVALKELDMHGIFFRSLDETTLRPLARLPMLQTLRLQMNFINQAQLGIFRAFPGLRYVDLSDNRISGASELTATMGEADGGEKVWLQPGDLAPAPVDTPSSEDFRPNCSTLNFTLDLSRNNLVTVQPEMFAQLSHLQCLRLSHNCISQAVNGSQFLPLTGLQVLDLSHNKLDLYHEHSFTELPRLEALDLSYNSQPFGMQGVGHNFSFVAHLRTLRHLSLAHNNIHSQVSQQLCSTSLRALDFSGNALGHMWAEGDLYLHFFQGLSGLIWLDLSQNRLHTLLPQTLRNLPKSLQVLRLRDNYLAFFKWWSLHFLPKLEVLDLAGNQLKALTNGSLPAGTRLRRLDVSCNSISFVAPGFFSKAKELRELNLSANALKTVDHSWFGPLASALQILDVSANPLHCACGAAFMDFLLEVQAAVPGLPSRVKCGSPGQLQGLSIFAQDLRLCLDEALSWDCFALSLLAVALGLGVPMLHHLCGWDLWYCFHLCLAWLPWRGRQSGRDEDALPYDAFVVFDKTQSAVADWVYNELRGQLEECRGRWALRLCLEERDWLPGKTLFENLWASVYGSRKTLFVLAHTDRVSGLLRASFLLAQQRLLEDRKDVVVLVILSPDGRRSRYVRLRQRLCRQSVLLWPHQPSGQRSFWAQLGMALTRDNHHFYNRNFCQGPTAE

[4] = biological target: T2, Toll-like receptor 9 (Homo sapiens); experiment: Induction of TLR9-mediated immune stimulation in human PBMC assessed as MCP1 production at 2 ug/ml after 24 hrs by luminex multiplex assay (RVb = 0.08 +/- 0.02 ng/ml)
[5] = biological target: T2, Toll-like receptor 9 (Homo sapiens); experiment: Induction of TLR9-mediated immune stimulation in human PBMC assessed as MIP1alpha production at 10 ug/ml after 24 hrs by luminex multiplex assay (RVb = 0.01 ng/ml)
[6] = biological target: T2, Toll-like receptor 9 (Homo sapiens); experiment: Induction of TLR9-mediated immune stimulation in human PBMC assessed as MIP1beta production at 2 ug/ml after 24 hrs by luminex multiplex assay (RVb = 0.03 +/- 0.02 ng/ml)
[7] = biological target: T2, Toll-like receptor 9 (Homo sapiens); experiment: Induction of TLR9-mediated immune stimulation in human PBMC assessed as MIP1beta production at 10 ug/ml after 24 hrs by luminex multiplex assay (RVb = 0.03 +/- 0.02 ng/ml)
[8] = biological target: T2, Toll-like receptor 9 (Homo sapiens); experiment: Induction of TLR9-mediated immune stimulation in human PBMC assessed as IL6 production at 10 ug/ml after 24 hrs by luminex multiplex assay (RVb = 0.01 ng/ml)
[9] = biological target: T2, Toll-like receptor 9 (Homo sapiens); experiment: Induction of TLR9-mediated immune stimulation in human PBMC assessed as IL6 production at 2 ug/ml after 24 hrs by luminex multiplex assay (RVb = 0.01 ng/ml)

SMILES | Activity [1] | Activity [2] | Activity [3] | Activity [4] | Activity [5] | Activity [6] | Activity [7] | Activity [8] | Activity [9]
Cc1cn([C@H]2C[C@H](OCCOCCOCCOCCOP(=O)(S)O[C@H]3C[C@H](n4cc(C)c(=O)[nH]c4=O)O[C@@H]3COP(=O)(S)O[C@H]3[C@@H](O)[C@H](n4ccc(N)nc4=O)O[C@@H]3COP(=O)(S)O[C@H]3C[C@H](n4cc(C)c(=O)[nH]c4=O)O[C@@H]3COP(=O)(S)O[C@H]3C[C@H](n4cc(C)c(=O)[nH]c4=O)O[C@@H]3COP(=O)(S)O[C@H]3C[C@H](n4ccc5c(=O)[nH]c(N)nc54)O[C@@H]3COP(=O)(S)O[C@H]3[C@@H](O)[C@H](n4ccc(N)nc4=O)O[C@@H]3COP(=O)(S)O[C@H]3C[C@H](n4cc(C)c(=O)[nH]c4=O)O[C@@H]3COP(=O)(S)O[C@H]3[C@@H](O)[C@H](n4cnc5c(=O)[nH]c(N)nc54)O[C@@H]3COP(=O)(S)O[C@H]3C[C@H](n4cc(C)c(=O)[nH]c4=O)O[C@@H]3COP(=O)(S)O[C@H]3[C@@H](O)[C@H](n4ccc(N)nc4=O)O[C@@H]3COP(=O)(S)O[C@H]3C[C@H](n4cc(C)c(=O)[nH]c4=O)O[C@@H]3CO)[C@@H](COP(=O)(S)O[C@H]3[C@@H](O)[C@H](n4ccc(N)nc4=O)O[C@@H]3COP(=O)(S)O[C@H]3C[C@H](n4cc(C)c(=O)[nH]c4=O)O[C@@H]3COP(=O)(S)O[C@H]3C[C@H](n4cc(C)c(=O)[nH]c4=O)O[C@@H]3COP(=O)(S)O[C@H]3C[C@H](n4ccc5c(=O)[nH]c(N)nc54)O[C@@H]3COP(=O)(S)O[C@H]3[C@@H](O)[C@H](n4ccc(N)nc4=O)O[C@@H]3COP(=O)(S)O[C@H]3C[C@H](n4cc(C)c(=O)[nH]c4=O)O[C@@H]3COP(=O)(S)O[C@H]3[C@@H](O)[C@H](n4cnc5c(=O)[nH]c(N)nc54)O[C@@H]3COP(=O)(S)O[C@H]3C[C@H](n4cc(C)c(=O)[nH]c4=O)O[C@@H]3COP(=O)(S)O[C@H]3[C@@H](O)[C@H](n4ccc(N)nc4=O)O[C@@H]3COP(=O)(S)O[C@H]3C[C@H](n4cc(C)c(=O)[nH]c4=O)O[C@@H]3CO)O2)c(=O)[nH]c1=O (stereo partly drawn) | Dose-dependent effect | Dose-dependent effect | 0.7 ng/mL | 0.22 ng/mL | 0.27 ng/mL | 0.08 ng/mL | 0.96 ng/mL | 0.58 ng/mL | 0.14 ng/mL
Cc1cn([C@H]2C[C@H](OCC(O)COP(=O)(S)O[C@H]3C[C@H](n4cc(C)c(=O)[nH]c4=O)O[C@@H]3COP(=O)(S)O[C@H]3[C@@H](O)[C@H](n4ccc(N)nc4=O)O[C@@H]3COP(=O)(S)O[C@H]3C[C@H](n4cc(C)c(=O)[nH]c4=O)O[C@@H]3COP(=O)(S)O[C@H]3C[C@H](n4cc(C)c(=O)[nH]c4=O)O[C@@H]3COP(=O)(S)O[C@H]3C[C@H](n4ccc5c(=O)[nH]c(N)nc54)O[C@@H]3COP(=O)(S)O[C@H]3[C@@H](O)[C@H](n4ccc(N)nc4=O)O[C@@H]3COP(=O)(S)O[C@H]3C[C@H](n4cc(C)c(=O)[nH]c4=O)O[C@@H]3COP(=O)(S)O[C@H]3[C@@H](O)[C@H](n4cnc5c(=O)[nH]c(N)nc54)O[C@@H]3COP(=O)(S)O[C@H]3C[C@H](n4cc(C)c(=O)[nH]c4=O)O[C@@H]3COP(=O)(S)O[C@H]3[C@@H](O)[C@H](n4ccc(N)nc4=O)O[C@@H]3COP(=O)(S)O[C@H]3C[C@H](n4cc(C)c(=O)[nH]c4=O)O[C@@H]3CO)[C@@H](COP(=O)(S)O[C@H]3[C@@H](O)[C@H](n4ccc(N)nc4=O)O[C@@H]3COP(=O)(S)O[C@H]3C[C@H](n4cc(C)c(=O)[nH]c4=O)O[C@@H]3COP(=O)(S)O[C@H]3C[C@H](n4cc(C)c(=O)[nH]c4=O)O[C@@H]3COP(=O)(S)O[C@H]3C[C@H](n4ccc5c(=O)[nH]c(N)nc54)O[C@@H]3COP(=O)(S)O[C@H]3[C@@H](O)[C@H](n4ccc(N)nc4=O)O[C@@H]3COP(=O)(S)O[C@H]3C[C@H](n4cc(C)c(=O)[nH]c4=O)O[C@@H]3COP(=O)(S)O[C@H]3[C@@H](O)[C@H](n4cnc5c(=O)[nH]c(N)nc54)O[C@@H]3COP(=O)(S)O[C@H]3C[C@H](n4cc(C)c(=O)[nH]c4=O)O[C@@H]3COP(=O)(S)O[C@H]3[C@@H](O)[C@H](n4ccc(N)nc4=O)O[C@@H]3COP(=O)(S)O[C@H]3C[C@H](n4cc(C)c(=O)[nH]c4=O)O[C@@H]3CO)O2)c(=O)[nH]c1=O (stereo partly drawn) | Dose-dependent effect | Dose-dependent effect | 0.29 ng/mL | 0.46 ng/mL | 0.37 ng/mL | 0.11 ng/mL | 1.41 ng/mL | 0.5 ng/mL | 0.36 ng/mL

From ChEMBL document CHEMBL1157912, “Impact of nature and length of linker incorporated in agonists on toll-like receptor 9-mediated immune responses” (J Med Chem, 2010)
